Bioassay records (PubChem BioAssay)
sdo1 growth: sdo1-depleted yeast growth rescue; S. cerevisiae sdo1-depleted JHY4D growth rescue, OD600 30 h; active compounds read high; pdr5 snq2 efflux-pump mutant strain; z-score at 10 µM; 0.21% of 140,000 active; AID 817;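 active = z-score above 3 at both the 24 hr and the 30 hr optical density reads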;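 note: z-score against mean and SD of all compound wells on the same plate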
RAM network inh: blocks the yeast RAM network. S. cerevisiae dse1pr::URA3 reporter, 5-FOA growth OD615, 2 d; analog-sensitive cbk1-as2 kinase mutant strain. inhibition, % at 50 µM. 1.8% of 190,000 active;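 active = inhibition above a set limit, 3 SD over mean compound inhibition, cut at about 8.4% in these data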;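 note: 0% = DMSO-only wells with no growth and 100% = 10 µM 1-NA-PP1 full growth; inhibition rescues growth on 5-FOA so higher OD means more RAM inhibition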
Yeast lifespan up: yeast lifespan extension; inhibition of the nicotinamide effect, % at 10 µM; S. cerevisiae growth with nicotinamide, OD615; deaD strain in restrictive glucose medium; AID 775; 0.68% of 130,000 active;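 active = inhibition above a set limit, placed 3 SD over the median of all compounds, cut at about 26% in these data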;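 note: 0% = nicotinamide-treated wells and 100% = cells grown without nicotinamide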
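assay system = DeaD-strain S. cerevisiae | buffer or medium = restrictive glucose medium | reagent = 1.5 mM nicotinamide | compound = 10 µM single point, 0.25% DMSO | incubation = 48 h compound exposure at 30 °C, humidified | signal = OD615 measurement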
Yeast growth inh: reduces growth of yeast BB579 in restrictive medium | S. cerevisiae BB579 growth, OD615, 48 h | inhibition, % at 10 µM | 0.51% of 140,000 active;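 active = inhibition above a set limit, 3 SD over the mean compound inhibition, cut at about 44% in these data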
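System: Saccharomyces cerevisiae DeaD strain BB579, replicative lifespan model yeast. Buffer or medium: restrictive glucose-based CSMM-D medium. Doses: one dose, 10 µM compound with 0.25% DMSO. Timing: 4 h preincubation and 48 h exposure at 30 °C. Detection: turbidity as optical density at 615 nm. Benchmarks: amphotericin B 10 µg/mL, positive.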
sdo1 rescue conf: SDO1-depleted yeast growth rescue confirmation. shares compounds with sdo1 growth. S. cerevisiae JHY4D (SDO1-depleted) growth rescue, OD600, 30 h; active compounds read high; efflux-deficient strain, SNQ2 and PDR5 mutated. OD recovery (no concentration beside the values). 44% of 440 active. AID 949;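 active = yeast growth recovered at 30 hours, either rising with dose fitted slope above 0.001 or with average optical density gain above 0.07, some results past the limit were not filed as active; inactive = growth falling with dose or no effect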;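 note: gain in OD600 from 0 h to 30 h averaged across all seven doses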
RAM 5-FOA: RAM network inhibitors in efflux-deficient yeast; S. cerevisiae efflux-deficient reporter strain, 5-FOA growth OD615, 2 days; 1,200 tested, under 10 active; AID 1305; shares compounds with RAM network inh; max inhibition, %; call rule not given here;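 note: plate controls were vehicle for no effect and reference inhibitor for full effect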
Starred values were filed as active, the others as inactive; . = no result shown. Shown are actives, neighbours in structure and some others; about 2.7% of the full set was active somewhere.

SMILES	sdo1 growth	RAM network inh	Yeast lifespan up	Yeast growth inh	RAM 5-FOA	others
CCOC(=O)c1sc(NC(=O)CCCn2nc([N+](=O)[O-])cc2C)c(C(=O)OCC)c1C	-0.27	13*	2	-1	2
CCOP(=O)(OCC)c1nc(-c2cccc3ccccc23)oc1NCc1ccccc1	-1.2	6	-5	-27	.
C=CCNC(=S)N/N=C/c1ccc(-c2cc(Cl)ccc2Cl)o1	-0.84	3	-19	0	.
Cc1ccc(C(=O)/C=C/c2cn(CC(O)CN3CCOCC3)c3ccccc23)cc1 (stereo not drawn)	-0.92	19*	-4	-1	2
O=C(CSc1nnc(CNc2cccc(Cl)c2)o1)OC1CCCCC1	12*	8	5	-27	.	sdo1 rescue conf=0.09*
COc1ccc(OCCNC(=O)/C=C/c2ccc([N+](=O)[O-])cc2)cc1	15*	0	-2	-48	.	sdo1 rescue conf=0.038
NC(=S)N=Nc1c(O)n(C2OC(=O)c3ccccc32)c2ccccc12 (stereo not drawn)	0.03	1	-4	10	.
CC1=C(C(=O)Nc2ccccc2)C(c2cccs2)n2nnnc2N1 (stereo not drawn)	-0.29	0	-10	12	.
O=C(c1ccco1)N1CCN(C(=O)C2CCN(S(=O)(=O)c3cnc[nH]3)CC2)CC1	0.97	1	0	9	.
C=CCOC(=O)C1C(=O)CC(C)(O)C(C(=O)OCC=C)C1c1ccc(OCC)cc1 (stereo not drawn)	0.13	2	-4	21	.
Cc1noc(NS(=O)(=O)c2ccc(N/C=C\C(=O)c3ccc(Br)cc3)cc2)c1C	.	12*	.	.	3
O=C1N(CN2CCN(Cc3ccccc3)CC2)c2ccccc2C12OCCCO2	.	1	.	.	.
O=C(c1ccccc1)c1sc(N2CCCCCC2)nc1-c1ccccc1	-0.8	12*	2	-58	4
COC(=O)c1nn(-c2ccccc2)c(Cl)c1/C=N/OCc1ccc(Cl)cc1Cl	-2.8	17*	-2	13	4
Cc1ccc(Oc2nc(CN3CCOCC3)nc3sc4c(c23)CCC(C)C4)cc1 (stereo not drawn)	-2	-1	14	6	.
O=C(NC(=S)Nc1ccccc1N1CCOCC1)c1ccc(-c2cc(Cl)ccc2Cl)o1	-1.6	3	-2	-21	.
Cc1ccc(-c2nn(CCC(=O)O)cc2CCC(=O)O)cc1	0.78	1	-2	8	.
O=C(CNC(=S)N(Cc1ccccc1Cl)C1CCCC1)NCCCN1CCOCC1	.	0	.	.	.
CC(O)CNCCCOc1ccccc1OCc1ccccc1 (stereo not drawn)	.	3	.	.	.
CCCCC(=O)Nc1cccc(NC(=S)NC(=O)COc2ccccc2Cl)c1	0.52	12*	1	-17	2
COCCNC(=O)CCc1nc(-c2ccccc2)no1	0.91	3	-8	-16	.
CCOC(=O)/C(C#N)=C/c1cn(CCOc2ccc(OC)cc2)c2ccccc12	-0.34	13*	-1	-66	4
CN=C1SC(CC(=O)Nc2c(C)cccc2C)C(=O)N1/N=C/c1cccs1 (stereo not drawn)	-0.63	2	-4	-27	.
Cn1c(=O)oc2cc(S(=O)(=O)N3CCCC(C(=O)NCc4ccc5c(c4)OCO5)C3)ccc21 (stereo not drawn)	-0.4	3	-9	-32	.
CC1=NN(c2ccccc2)C(=O)/C1=C\C=C1\N(C)c2ccccc2C1(C)C	-2	1	-6	-10	.
SMILES	sdo1 growth	RAM network inh	Yeast lifespan up	Yeast growth inh	RAM 5-FOA	others
Cc1cccc(OCCCN2CCCCCC2)c1	-0.47	0	-14	-25	.
C=CC[n+]1c(-c2ccc(Cl)cc2Cl)csc1Nc1ccc(NC(C)=O)cc1	.	-1	.	.	.
CCSc1ccc(-c2nn(-c3ccccc3)cc2/C=C(/C#N)C(=O)NCCCOC)cc1	-1.2	17*	10	-10	5
CCN=c1scc(-c2cccs2)n1/N=C/c1cc(OC)ccc1O	-0.58	12*	-2	-43	2
COc1ccc(C(=O)N2CCCC(C(=O)N3CCCCCC3)C2)cc1 (stereo not drawn)	4.2*	1	-21	-12	.	sdo1 rescue conf=0.064
O=C(NCCCN1CCN(CCCNC(=O)c2cccc([N+](=O)[O-])c2)CC1)c1cccc([N+](=O)[O-])c1	11*	2	-2	19	.	sdo1 rescue conf=0.055
Cc1ccc(-c2csc(N(CC3CCCO3)C(=O)c3ccco3)n2)cc1 (stereo not drawn)	0.09	13*	-4	-49	3
CCN(CC)S(=O)(=O)c1ccc(Cc2ncc(C(F)(F)F)cc2Cl)s1	12*	5	-4	-17	.	sdo1 rescue conf=0.076*
CC1Cc2ccccc2N1CC(=O)NC(=O)NCc1ccccc1 (stereo not drawn)	.	0	.	.	.
CC(=O)Nc1ccc(S(=O)(=O)Nc2nc3ccc(C)cc3s2)cc1	0.9	4	-4	10	.
COC(=O)c1cn(CCOc2ccc(C)cc2)c2ccccc12	-1.5	6	-22	-43	.
NC(CSS(=O)(=O)O)=NCCC12CC3CC(CC(O)(C3)C1)C2	1	0	3	-13	.
O=C(Nc1ccccc1)C1=C[C@H](c2csc3ccccc23)C[C@H](OCc2ccc(CO)cc2)O1	.	5	.	.	.
COc1ccc2c(c1)CCc1c(C(=O)NCCc3ccc(OC)c(OC)c3)noc1-2	0.22	14*	-15	-16	6	sdo1 rescue conf=0.037
Cc1ccc(C(=O)N(Cc2ccc3c(c2)OCO3)Cc2nc3ccccc3c(=O)[nH]2)cc1	8.5*	1	-8	-24	.	sdo1 rescue conf=0.091*
O=S(=O)(Nc1cccnc1)c1ccc(Cl)c(C(F)(F)F)c1	9.6*	1	3	-27	.	sdo1 rescue conf=0.058
COc1ccc(CC(=O)NNC(=S)Nc2ccccc2)cc1Cl	.	-1	.	.	.
O=C(CC1S/C(=N/N=C/c2c[nH]c3ccccc23)NC1=O)Nc1ccccc1 (stereo not drawn)	3.9*	6	9	-29	.	sdo1 rescue conf=0.085*
O=C(CSc1nc(-c2ccccc2)cs1)Nc1ccccc1[N+](=O)[O-]	-1.2	13*	4	-31	3
O=C(CSc1nnc(-c2ccncc2)n1-c1ccccc1Cl)Nc1ccc(C(=O)O)cc1	.	12*	.	.	3
O=C(CSc1nnc(SCc2ccc(Cl)cc2)s1)c1ccc2c(c1)OCO2	-0.17	16*	9	-53	2
COc1ccc(CCNC2=CC(=O)N(c3ccc(F)cc3)C2=O)cc1	.	4	.	.	.
COc1cc(NC(=O)Cn2nnc(-c3ccncc3)n2)cc(OC)c1	-0.76	1	-17	-13	.
Cc1ccc(-c2ccc(C(=O)NCc3ccccc3)o2)c2ccccc12	-0.62	12*	0	-38	2
